Compound activity deposited in PubChem by The Scripps Research Institute Molecular Screening Center.
This is a sample that favours compounds with a hit; in the whole collection about 2.3% have one here.
ADAM10 inh: human ADAM10 inhibitors, primary screen, biochemical, QFRET, HTS | 370,000 tested, 0.62% active | Disintegrin and metalloproteinase domain-containing protein 10 (Homo sapiens), O14672 | recombinant ADAM10, EDANS/DABCYL FRET peptide cleavage, 3 h | inhibition, % at 7 µM | AID 720582, 2013;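 active means inhibition above a per-campaign cutoff equal to the mean of compounds falling between control-based bounds plus 3 SD, cut at about 20% in these data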
PLCb3 inh: human PLC-beta3 inhibitors, primary screen, biochemical, fluorescence | 370,000 tested, 0.18% active | Purified PLC-beta3, fluorogenic substrate | inhibition, % at 12.2 µM | AID 720704, 2013; in the data active means inhibition above about 11%
PLC-gamma1 inh: PLC-gamma1 enzyme inhibitors, primary screen, biochemical, fluorescence, purified enzyme; 1-phosphatidylinositol 4,5-bisphosphate phosphodiesterase gamma-1 (Homo sapiens), P19174; fluorogenic substrate; inhibition, % at 12.2 µM; 370,000 tested, 0.84% active; AID 720700, 2013; in the data active means inhibition above about 9.5%
Target sequence (P19174 whole entry, looked up): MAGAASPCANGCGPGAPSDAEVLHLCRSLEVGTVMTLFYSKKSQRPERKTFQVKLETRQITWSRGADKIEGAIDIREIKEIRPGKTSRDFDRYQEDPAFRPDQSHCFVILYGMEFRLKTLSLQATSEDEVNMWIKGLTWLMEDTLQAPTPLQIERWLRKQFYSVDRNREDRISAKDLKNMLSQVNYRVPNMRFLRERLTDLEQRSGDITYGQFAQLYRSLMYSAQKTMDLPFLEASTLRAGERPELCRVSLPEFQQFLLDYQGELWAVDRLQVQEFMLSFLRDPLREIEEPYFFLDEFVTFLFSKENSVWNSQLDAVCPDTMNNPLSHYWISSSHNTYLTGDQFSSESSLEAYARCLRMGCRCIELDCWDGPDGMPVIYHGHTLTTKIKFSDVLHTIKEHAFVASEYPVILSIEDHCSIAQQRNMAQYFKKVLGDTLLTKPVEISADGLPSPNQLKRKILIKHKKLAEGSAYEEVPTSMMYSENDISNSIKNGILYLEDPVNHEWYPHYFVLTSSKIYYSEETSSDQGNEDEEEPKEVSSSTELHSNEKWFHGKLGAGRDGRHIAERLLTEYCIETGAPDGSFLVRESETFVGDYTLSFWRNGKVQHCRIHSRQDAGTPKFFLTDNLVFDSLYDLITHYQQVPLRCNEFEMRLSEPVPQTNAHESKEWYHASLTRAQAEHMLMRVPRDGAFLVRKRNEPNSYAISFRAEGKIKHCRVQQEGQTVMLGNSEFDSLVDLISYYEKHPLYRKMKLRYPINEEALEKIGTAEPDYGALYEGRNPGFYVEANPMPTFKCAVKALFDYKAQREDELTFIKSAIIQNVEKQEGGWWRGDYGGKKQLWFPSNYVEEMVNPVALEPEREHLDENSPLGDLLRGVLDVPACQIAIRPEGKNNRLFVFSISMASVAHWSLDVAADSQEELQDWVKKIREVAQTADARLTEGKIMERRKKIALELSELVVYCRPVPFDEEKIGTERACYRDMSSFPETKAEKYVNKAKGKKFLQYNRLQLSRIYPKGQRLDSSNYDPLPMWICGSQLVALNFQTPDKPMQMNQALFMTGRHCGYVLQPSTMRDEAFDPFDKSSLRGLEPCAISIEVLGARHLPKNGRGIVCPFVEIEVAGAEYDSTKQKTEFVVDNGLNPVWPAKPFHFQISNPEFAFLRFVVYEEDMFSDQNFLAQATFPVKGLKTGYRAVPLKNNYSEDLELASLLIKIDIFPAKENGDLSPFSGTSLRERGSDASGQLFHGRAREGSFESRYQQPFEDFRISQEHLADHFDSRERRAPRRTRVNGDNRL
TbMetRS inhib: T. brucei MetRS inhibitors, primary screen, biochemical, luminescence | AID 624268, 2012 | methionyl-tRNA synthetase (Trypanosoma brucei brucei) | inhibition, % at 11.9 µM | purified T. brucei MetRS, ATP depletion, Kinase-Glo luminescence | 360,000 tested, 0.4% active;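 active means inhibition above a per-plate cutoff of the control wells' mean inhibition plus 3 SD, cut at about 5.5% in these data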
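Test system – parasite MetRS enzyme · Reagent – substrates ATP, L-methionine and bulk Escherichia coli tRNA · Doses – 11.9 µM compound single dose, 0.9% DMSO · Times – 15 min enzyme-compound preincubation, 2 h reaction, 10 min detection, 25 °C · Signal – Kinase-Glo luminescence, ATP depletion format · Controls – DMSO-only wells as low control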
ADAM17 inh: ADAM17 inhibitors, primary screen, biochemical, QFRET; Disintegrin and metalloproteinase domain-containing protein 17 (Homo sapiens), P78536; recombinant ADAM17, EDANS/DABCYL FRET peptide cleavage; inhibition, % at 6.95 µM; 370,000 tested, 0.83% active; AID 720648, 2013;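 active means inhibition above the mean of compounds lying between control limits plus 3 SD, set per campaign, cut at about 8.5% in these data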
Each line names hits and unclear results; the compound was inactive in the other large screens.

Cc1ccc(C(=O)NCCN2C3=NC[C@H](Cc4ccc(O)cc4)N3C[C@H]2Cc2ccc(O)cc2)cc1Br	PLC-gamma1 inh 10.2
CCCCCn1c(N2CCC(Cc3ccccc3)CC2)nc2c1c(=O)[nH]c(=O)n2C	none (no result: ADAM10 inh, PLCb3 inh, PLC-gamma1 inh, ADAM17 inh)
Cc1ccc(NC(=O)C(C)N2C(=O)c3ccccc3C2=O)cc1S(=O)(=O)N1CCOCC1 (configuration not stated)	none
O=C(CSc1ccc(-c2ccccn2)nn1)Nc1ccc(F)c(F)c1	none
CC1N=C(SCC(=O)c2ccc(F)cc2)N2C(C)N=C(SCC(=O)c3ccc(F)cc3)N12 (configuration not stated)	none
CC(Oc1ccccc1)C(=O)Nc1cccc(-c2nc3ccccc3[nH]2)c1 (configuration not stated)	TbMetRS inhib 37.8
COC(=O)C(C(=O)OC)[C@@H]1C=C[C@H](C[N+](=O)[O-])N(C(C)=O)C1	PLC-gamma1 inh 11.8
C[C@H]1CN([C@@H](C)CO)C(=O)c2cccc(NC(=O)Nc3ccc(C(F)(F)F)cc3)c2O[C@@H]1CN(C)S(=O)(=O)c1ccc(Cl)cc1	ADAM10 inh 24.1, ADAM17 inh 9.2
O=C(Nc1nc(Cc2ccccc2)c(Cc2ccccc2)n1Cc1ccccc1)c1ccccc1	none (no result: TbMetRS inhib)
CCC1CCC/C1=N\NC(=O)c1ccccc1C (configuration not stated)	PLC-gamma1 inh 10.2
N#Cc1c(NCCN)nc(NCc2ccccc2)c2c1CCN(Cc1ccccc1)C2	TbMetRS inhib 18.8 (no result: ADAM10 inh, PLCb3 inh, PLC-gamma1 inh, ADAM17 inh)
Cc1c(CC(=O)N2CCC(O)CC2)c(=O)oc2cc3c(cc12)CCC1(CCCCC1)O3	none
CC(=O)Nc1cccc(-c2nc3ccccc3[nH]2)c1	none
C/C(=N\NC(=S)NCc1ccccc1)c1ccc(Br)cc1	none
O=c1[nH]cnc2c1ncn2[C@@H]1C[C@@H](O)[C@H](CO)O1	none
NC(N)=NC(N)=Nc1ccc2ccccc2c1	none
Cc1ccc(NCc2nnc(SCC(=O)c3ccccc3)n2Cc2ccco2)c(C)c1	ADAM10 inh 28.7
CC(C)(C)c1ccc(S(=O)(=O)NCC2CCCO2)cc1 (configuration not stated)	none
Cc1ccc(/C=C2\SC(N)=NC2=O)s1	none
O=C(COc1ccccc1)NCCSCc1ccc(Cl)cc1	ADAM17 inh 8.6
NC1=NC(=O)C(c2ccccc2)(c2ccccc2)S1	none
O=C(CSc1nc2c(c(C(F)(F)F)n1)CCc1ccccc1-2)NCc1ccccc1	none
COC(=O)C1(C(=O)OC)NOC2C(=O)N(c3ccc(Cl)cc3Cl)C(=O)C21 (configuration not stated)	ADAM17 inh 11.3
O=C1C(=Cc2ccco2)CCC1=Cc1ccco1	PLC-gamma1 inh 11.1
COc1ccc(CCN2CC(C(=O)NCc3nc(C)c(C)s3)CCC2=O)cc1 (configuration not stated)	none
CCOC(=O)c1ccc(NS(=O)(=O)c2ccc3[nH]c(=O)[nH]c3c2)cc1	PLC-gamma1 inh 10.1
Cc1cccc(Cn2nc(C(C)(C)C)cc2C(=O)Nc2ccc(F)cc2)c1	ADAM10 inh 25.3, ADAM17 inh 9.0
Cc1oc2cc([N+](=O)[O-])c(O)c([N+](=O)[O-])c2c1C(=O)c1ccc(Cl)cc1	PLCb3 inh 11.1, PLC-gamma1 inh 10.4
COC(=O)C1=C(C)N(Cc2ccccc2C(F)(F)F)C(=NCc2ccc3c(c2)OCO3)NC1c1ccccc1C(F)(F)F (configuration not stated)	PLCb3 inh 10.8 (no result: TbMetRS inhib)
Clc1cccc(CSc2nnc(-c3c[nH]c4ccccc34)o2)c1	ADAM10 inh 21.2
Cc1ccccc1Cn1c(=O)c2c(nc3n2CCCN3Cc2ccccc2)n(C)c1=O	none
COC(=O)[C@]12C[C@H](CC(=O)NCc3cccs3)C(=O)N(Cc3ccc(Cl)cc3Cl)C1=C[C@H](C(C)C)O[C@@H]2C1CC1	none (no result: TbMetRS inhib)
CCOC(=O)COc1ccc(/C=C/[N+](=O)[O-])c(OCC(=O)OCC)c1	ADAM17 inh 9.1
O=C(Cc1cccs1)Nc1cccc(C(=O)Nc2ccco2)c1	PLCb3 inh 12.9
CCOc1ccc(-n2c(COc3ccccc3)nnc2SCC(=O)Nc2ccc3c(c2)OCCO3)cc1	none (no result: TbMetRS inhib)
CCc1nc(SCc2ccc(Br)cc2)n[nH]1	none
O=C(C1CC(=O)N(c2ccccc2)C1)N1CCN(c2ccccc2)CC1 (configuration not stated)	none
CC(NC(=O)COC(=O)C12CC3CC(CC(O)(C3)C1)C2)c1ccccc1 (configuration not stated)	PLCb3 inh 12.7, PLC-gamma1 inh 12.6
COc1ccc(-c2csc(NC(=O)C3CCCCN3S(=O)(=O)c3ccccc3)n2)cc1 (configuration not stated)	ADAM17 inh 10.2
COc1ccccc1N1CCN(C(=O)c2ccc3c(c2)CCN3S(=O)(=O)c2ccccc2)CC1	PLC-gamma1 inh 11.5
O=C1OC(Nc2cc(Br)cc3cccnc23)c2ccccc21 (configuration not stated)	PLC-gamma1 inh 10.8
C=CCn1cc(/C=N/Nc2nc3ccccc3[nH]2)c2ccccc21	TbMetRS inhib 5.6
C[C@@H]1CN([C@H](C)CO)C(=O)c2cc(NC(=O)Nc3ccc(C(F)(F)F)cc3)ccc2O[C@H]1CN(C)S(=O)(=O)c1ccc(Cl)cc1	ADAM10 inh 25.3
NC(=O)[C@H]1CC2(CC(c3cccc(NC(=O)CC(c4ccccc4)c4ccccc4)c3)=NO2)CN1C(=O)C(c1ccccc1)c1ccccc1 (some centres not stated)	PLC-gamma1 inh 12.9, ADAM17 inh 12.8
Cc1cccc2cc(CN(CC3CCCO3)C(=O)NC3CCCCC3)c(=O)[nH]c12 (configuration not stated)	PLC-gamma1 inh 9.7
O=C(C[n+]1ccc(C(=O)c2ccccc2)cc1)Nc1cccc([N+](=O)[O-])c1	none
C=CCNC(=S)NNC(=O)COc1ccc(Br)cc1	none
c1ccc(NN(Cc2ccncc2)c2ccccc2)cc1	none
CCOC(=O)[C@@]12CCCC=C1N(CCc1ccc(Cl)cc1)C(=O)[C@H]2CC(=O)NCC12CC3CC(CC(C3)C1)C2	none (no result: TbMetRS inhib)
C#CCNC(=O)C[C@@H]1C(=O)N(Cc2ccc(OC)cc2)/C2=C/CCCCC[C@@]21C(=O)OCC	none (no result: TbMetRS inhib)
O=c1cc(CSc2nnc(Nc3ccccc3)s2)nc2sccn12	none
Cc1ccc(C(C(=O)NC2CCCC2)N(Cc2ccccc2)C(=O)c2csnn2)o1 (configuration not stated)	none
C#Cc1cccc(Nc2nc(NCc3ccccc3)nc3ccsc23)c1	none
CSCCC(NC(=O)c1ccccc1Cl)C(=O)N1CCC1 (configuration not stated)	none
Oc1ccc(-c2csc(Nc3ncccn3)n2)cc1	none
